The entries come from a sample that favours hits as a whole.
Fibroblast inh: antiproliferative effect on LL 47 fibroblasts – human, LL 47 cells, CellTiter-Glo luminescence, primary screen; LL 47 human lung fibroblast viability, ATP luminescence; hits give low values; viability, % at 10 µM; hit rate 1.1% among 85,000; AID 719, 2007;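 active = viability at or below 50% in the single dose screen; inactive = viability above 50%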;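 note: compound exposure lasted 72 h before the ATP readout; 100% = median luminescence of untreated cell-only wells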
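Benchmarks: Cell-only wells, no compound | Test system: LL 47 human lung fibroblasts, passage 12 or lower | Input: 1,150 cells/well | Measured by: CellTiter-Glo luminescence measuring cellular ATP | Medium: IMEM, 15% FBS supplement | Schedule: Overnight attachment after seeding, then 72 h compound exposure at 37 °C | Doses: Compound addition at 0.1% DMSO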
bCat KO growth: primary screen for growth suppressors in beta-catenin knockout HCT116 cells (colon tumor, human); HCT116 beta-catenin knockout viability, CellTiter-Glo, 60 h; hits give low values; viability, % at 10 µM; hit rate 1.5% among 140,000; AID 818, 2007;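 active = viability at or under a set limit, the compound median less 4 SD, cut at about 6% in these data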;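 note: 0% = Hyamine 1622 control at 20 µM and 100% = untreated cell control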
HUVEC inhibit: inhibitors of HUVEC proliferation, primary screen, cell-based, 384-well. AID 648, 2007. viability, % at 10 µM (by protocol). CellTiter-Glo luminescence, 72 h; hits give low values. hit rate 1.1% among 86,000;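 active = viability at or below 30%; inactive = viability above 30%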;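 note: 100% = median luminescence of DMSO-only cell control wells on each plate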
HCT116 PTEN-null: growth suppression of PTEN-null HCT116, primary screen, cell-based, CellTiter-Glo; HCT116 PTEN-null viability, 60 h; hits give low values; viability, % at 10 µM; hit rate 1.2% among 140,000; AID 827, 2007;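 active = viability at or below a set limit, 4 SD under the median of all tested compounds, cut at about 3.7% in these data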;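 note: PTEN knockout HCT116 line with beta catenin targeted HCT116 as companion control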
H69AR inhibit: proliferation blockers of H69AR lung cancer cells, primary screen, cell-based, human, 86K library | H69AR lung tumor viability, ATP luminescence, 72 h; hits give low values | viability, % at 10 µM | hit rate 6% among 85,000;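 active = viability at or below 40%; inactive = viability above 40%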;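 note: multidrug resistant small cell line overexpressing MRP-1 efflux transporter; 100% = mean luminescence of untreated control wells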
PTK2B oligo ant: antagonists of Pyk2 self-association, primary screen, Q293 cells, FERM NanoBiT luminescence, HTS; Protein-tyrosine kinase 2-beta (Homo sapiens), Q14289; hit rate 0.83% among 99,000; hits give low values; AID 1347419, 2020; z-score (the deposit names both 25 µM and 10 µM);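 active = Z-score of -3 or lower, scaled per plate to the spread of control and sample wells; inactive = z-score above -3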;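 note: negative z-score means lost luminescence so less FERM oligomerization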
Target sequence (Q14289 whole entry, looked up): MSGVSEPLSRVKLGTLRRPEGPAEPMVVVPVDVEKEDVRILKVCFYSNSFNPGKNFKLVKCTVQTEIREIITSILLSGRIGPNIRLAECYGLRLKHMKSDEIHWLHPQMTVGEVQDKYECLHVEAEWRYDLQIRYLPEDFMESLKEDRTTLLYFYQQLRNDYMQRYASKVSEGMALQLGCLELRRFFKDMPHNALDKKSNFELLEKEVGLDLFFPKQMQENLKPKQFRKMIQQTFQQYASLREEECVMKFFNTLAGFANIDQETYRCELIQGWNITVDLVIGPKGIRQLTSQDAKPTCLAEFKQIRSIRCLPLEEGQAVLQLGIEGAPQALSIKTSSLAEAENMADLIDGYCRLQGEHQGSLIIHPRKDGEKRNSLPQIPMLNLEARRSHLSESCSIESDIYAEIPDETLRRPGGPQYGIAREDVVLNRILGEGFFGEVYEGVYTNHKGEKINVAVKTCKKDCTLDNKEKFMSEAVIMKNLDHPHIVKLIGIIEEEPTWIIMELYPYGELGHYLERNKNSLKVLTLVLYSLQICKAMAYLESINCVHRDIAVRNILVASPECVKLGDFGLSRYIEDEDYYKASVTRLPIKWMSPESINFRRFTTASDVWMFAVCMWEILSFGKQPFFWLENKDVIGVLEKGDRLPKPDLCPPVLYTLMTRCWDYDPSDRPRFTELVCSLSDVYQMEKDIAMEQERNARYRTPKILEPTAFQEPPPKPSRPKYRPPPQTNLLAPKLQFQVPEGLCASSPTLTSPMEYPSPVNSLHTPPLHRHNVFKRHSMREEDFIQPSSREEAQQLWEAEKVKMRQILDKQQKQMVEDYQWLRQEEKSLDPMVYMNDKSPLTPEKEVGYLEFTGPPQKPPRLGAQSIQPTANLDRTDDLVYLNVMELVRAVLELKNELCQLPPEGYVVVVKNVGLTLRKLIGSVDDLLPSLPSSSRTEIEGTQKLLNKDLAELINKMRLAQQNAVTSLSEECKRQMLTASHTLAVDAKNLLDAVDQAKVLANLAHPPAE
An asterisk follows results filed as active; x = not tested or not shown.

SMILES	Fibroblast inh	bCat KO growth	HUVEC inhibit	HCT116 PTEN-null	H69AR inhibit	PTK2B oligo ant
CC(=O)c1ccc(OCc2ccc(Oc3c(Cl)cccc3[N+](=O)[O-])cc2)cc1	x	84.1	x	87.1	x	x
COc1ccc(OC)c(NS(=O)(=O)c2ccc(NC(C)=O)cc2)c1	92.8	76.4	90.9	66.8	34.0*	0.36
COc1ccc(Cl)cc1NS(=O)(=O)c1ccc(OC)c(OC)c1	103.6	89.8	91.3	88.0	95.2	-0.57
COc1ccccc1-n1cnc2cc(NS(=O)(=O)c3ccc(Br)cc3)ccc21	93.7	86.6	73.6	82.7	73.3	-3.28*
Cn1c(O)c(C2=c3ccccc3=NC2=O)sc1=Nc1ccc(Cl)cc1	75.7	45.7	67.9	49.7	39.8*	-2.2
O=C(N/C(=C\c1ccccc1)C(=O)N1CCN(CCO)CC1)c1ccccc1	x	90.9	x	99.2	x	0.28
O=C(NCc1ccccc1)/C(NC(=O)c1ccccc1)=C(/Sc1ccccn1)c1ccccc1	99.7	81.7	96.8	68.9	41.1	-4.13*
CCCCn1nc(NC(=O)c2cccs2)c2cc3cc(OC)ccc3nc21	100.9	43.0	80.2	31.2	56.5	-3.02*
CCOc1ccc(NC(=O)CN2CCN(CC(=O)Nc3ccc(F)cc3)CC2)cc1	89.2	93.1	97.6	94.8	30.3*	0.45
CCOC(=O)c1c(-c2cccs2)csc1NC(=O)CN(CC)CC	85.8	58.5	83.1	61.6	92.2	-3.62*
CC1(C)Cc2c(c(N3CCOCC3)nc3snc(Br)c23)CO1	88.6	97.0	94.3	80.8	19.2*	-0.63
COc1ccc(C(=O)CCN2CCCCCC2)cc1	x	1.2*	x	1.3*	x	-0.03
CC(=O)c1sc2nc(-c3cccs3)cc(C(F)(F)F)c2c1N	93.2	59.5	77.7	56.2	50.0	-1.24
CC(C)CSc1nc2c(c(=O)[nH]c(=O)n2C)n1CC(O)COc1cccc2ccccc12 (configuration not stated)	90.8	68.0	79.2	68.0	32.2*	-0.31
COc1ccc(/C=N/NC(=O)c2ccn[nH]2)cc1COc1ccc(Cl)cc1Cl	x	15.5	x	12.2	x	-2.52
Cc1ccc(C(=O)NC(=S)Nc2ccc(NC(=O)c3cccs3)cc2)cc1[N+](=O)[O-]	x	41.1	x	50.3	x	x
CC(=O)N1CCc2ccc(S(=O)(=O)N3CC(C)OC(C)C3)cc21 (configuration not stated)	x	90.6	x	95.8	x	x
CCOC(=O)C1CCN(CC(O)COc2ccc(C(C)(C)C)cc2)CC1 (configuration not stated)	104.7	8.3	82.1	8.9	60.1	-0.19
COc1cccc2c1C(=O)c1c(O)c3c(c(O)c1C2=O)C[C@@](O)(C(=O)CO)C[C@@H]3O[C@H]1C[C@H](N)[C@H](O)[C@H](C)O1	x	4.1*	x	4.3	x	x
O=C(CCl)Nc1ccccc1Sc1ccc(Cl)cc1	x	2.1*	x	2.5*	x	-0.59
O=C(Nc1cccc2c1[nH]c1ccccc12)C(F)(F)F	98.8	82.0	95.4	91.1	10.8*	0.12
CC1(c2ccc(Cl)cc2Cl)OCC(Cn2ccnc2)O1 (configuration not stated)	94.9	71.0	83.1	56.8	33.8*	1.04
COc1ccc(Nc2nc(N3CCCCC3)c3ccccc3n2)cc1	x	10.4	x	10.3	x	-0.91
CC1CC(C)CN(CCCNC(=O)Cc2c(C(=O)O)n(C)c3ccccc23)C1 (configuration not stated)	101.9	97.0	98.3	106.7	87.8	0.26
COc1cc(NC(=O)Nc2cccc(Cl)c2)c(OC)cc1NC(=O)CN1CCCCC1	103.2	32.6	12.3*	26.3	7.8*	-0.1
SMILES	Fibroblast inh	bCat KO growth	HUVEC inhibit	HCT116 PTEN-null	H69AR inhibit	PTK2B oligo ant
COC(=O)C1C(=O)C2=C(CC1C)NC(C)=C(C(=O)OCc1ccc(OC)cc1)C2c1ccc(C)o1 (configuration not stated)	97.2	99.9	73.7	91.0	83.5	1.75
CCN(CCNC(=O)C1CCN(c2nnc(-n3cccc3)s2)CC1)c1ccccc1	x	84.5	x	85.8	x	x
Cc1cc(C)nc(N2CCN(c3ncnc4c3cnn4Cc3ccc(Cl)cc3Cl)CC2)n1	x	x	62.9	x	31.6*	x
O=S(=O)(CC(CN1CCCC1)N1CCCC1)c1ccc2ccccc2c1 (configuration not stated)	3.5*	1.9*	18.4*	2.1*	1.9*	2.66
COc1ccccc1NC(=O)c1ccc(-c2ccc(Br)cc2)o1	79.3	52.8	55.5	45.1	19.0*	-1.18
COc1cc2cc(CN(CCc3ccccc3C)C(=S)NCCCN(C)C)c(=O)[nH]c2cc1OC	x	2.2*	x	1.8*	x	x
CC12CCC(C(=O)NNc3ccc([N+](=O)[O-])cc3)(CC1=O)C2(C)C (configuration not stated)	x	96.5	x	104.4	x	x
CC1=NOC(=O)/C1=C/c1ccc(N(C)C)cc1	x	90.2	x	84.2	x	x
CCN(CC)S(=O)(=O)c1ccc(-c2nnc(SCC(=O)N3CCc4ccccc43)o2)cc1	35.4*	x	64.9	x	4.4*	0.7
c1ccc(-c2nc(-c3ccccn3)no2)cc1	56.3	23.0	54.9	24.9	42.1	-0.15
[O-][n+]1onc2c3cc(-c4ccccc4)nnc3ccc21	85.7	13.2	90.9	11.5	17.1*	-0.29
CCOC(=O)C(NCCCCl)c1ccccc1 (configuration not stated)	100.3	91.1	106.2	95.4	94.8	-0.45
O=C1c2cccc3c([N+](=O)[O-])ccc(c23)C(=O)N1c1ccc(Cl)cn1	x	1.8*	x	1.6*	x	-2.35
c1ccc(/N=C2\N=C(Nc3ccccn3)c3ccccc32)nc1	53.5	x	2.4*	x	1.0*	x
CCOC(=O)N1CCC(Nc2c(N3CCN(c4cccc(C(F)(F)F)c4)CC3)c(=O)c2=O)CC1	103.3	68.9	97.3	72.6	83.7	-0.14
CSCCC(NC(=O)c1ccccc1)C(=O)N/N=C(\C)c1ccccc1 (configuration not stated)	x	93.2	x	83.1	x	0.05
CN(C)S(=O)(=O)c1cccc(N=C2NN=C(c3ccccc3)CS2)c1	x	5.2*	x	3.8*	x	x
CC1=CC(=NOC(=O)/C=C/c2ccccc2)C=C(C)C1=O	x	17.8	x	6.4	x	0.54
COc1ccc(-c2nn3c(-c4ccccc4)nnc3s2)cc1	91.2	91.5	73.2	79.7	35.2*	-1.61
CCCc1ccc(Oc2cn[nH]c2-c2ccc(O)c(C)c2O)cc1	95.9	39.3	56.2	52.4	81.7	-3.52*
